# From ChEMBL document CHEMBL1649284 (Antimicrob Agents Chemother, 2009)
# Numbered stars: 1 amine (or outer) side, 2 acyl side, 3 side chain; on linkers, the order of the positions; unused ones are H or OH. Bridge positions count the residues as written; N and C are the ends. Square brackets hold non-standard residues; d marks the D form. Peptide text beside a SMILES is read from it. * marks the point of attachment. pTerphenylCO(4''-OnC5H11) = CCCCCOc1ccc(-c2ccc(-c3ccc(C(=O)*)cc3)cc2)cc1; Orn(4R-OH,5R-OH) = O=C([C@H](C[C@@H](O)[C@@H](O)N[*:3])N[*:1])[*:2]; hTyr(3S-OH,4S-OH) = N[C@H](C(=O)O)[C@H](O)[C@@H](O)c1ccc(O)cc1; Pro(3S-OH,4S-Me) = C[C@H]1CN[C@H](C(=O)O)[C@H]1O; Hyp = O=C(O)[C@@H]1C[C@@H](O)CN1
# Experiments:
# [1] = AUC (0 to t) in healthy human at 6 mg/kg, iv for every 12 hrs on day 1 as 120 mins infusions followed by maintenance dose of 4 mg/kg every 12 hrs on day 2 and single 4 mg/kg dose on day 3 as 100 mins infusions; format: ADME, organism-based; conditions: plasma
# In short: (§1)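 Dose by actual body weight, rounded to nearest mg. Duplicate plasma samples at 0 h, 100 min, and 2, 4, 8, 12, 24 h after the day-3 dose start. HPLC-MS/MS (range 10.0–5,000 ng/ml). Noncompartmental analysis per participant; AUC0-τ by linear-log trapezoidal rule, τ = 12 h.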
# [2] = Drug level healthy human plasma at 6 mg/kg, iv for every 12 hrs on day 1 as 120 mins infusions followed by maintenance dose of 4 mg/kg every 12 hrs on day 2 and single 4 mg/kg dose on day 3 as 100 mins infusions after 4 hrs of last dose; format: ADME, organism-based; conditions: read-out: Drug uptake
# [3] = Drug level in healthy human alveolar macrophage at 6 mg/kg, iv for every 12 hrs on day 1 as 120 mins infusions followed by maintenance dose of 4 mg/kg every 12 hrs on day 2 and single 4 mg/kg dose on day 3 as 100 mins infusions after 4 hrs of last dose; format: ADME, organism-based; conditions: alveolar macrophages, read-out: Drug uptake
# In short: (§2)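 Single bronchoscopy with BAL in healthy adults (5 per time point) after the third co-dose, following 6 h fasting and lidocaine anaesthesia. BAL centrifuged at 400 × g, 4°C, 10 min. Cell pellet lysed in 0.9% NaCl/methanol (1:1). Both drugs measured by HPLC-MS/MS against saline surrogate-matrix standards. AM concentration calculated from manual cell counts and a mean AM volume of 2.42 μl/10^6 cells. Total drug reported.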
# [4] = Drug level in healthy human alveolar macrophage at 6 mg/kg, iv for every 12 hrs on day 1 as 120 mins infusions followed by maintenance dose of 4 mg/kg every 12 hrs on day 2 and single 4 mg/kg dose on day 3 as 100 mins infusions after 12 hrs of last dose; format: ADME, organism-based; conditions: alveolar macrophages, read-out: Drug uptake; in short: as §2
# [5] = Drug level in healthy human alveolar macrophage at 6 mg/kg, iv for every 12 hrs on day 1 as 120 mins infusions followed by maintenance dose of 4 mg/kg every 12 hrs on day 2 and single 4 mg/kg dose on day 3 as 100 mins infusions after 8 hrs of last dose; format: ADME, organism-based; conditions: alveolar macrophages, read-out: Drug uptake; in short: as §2
# [6] = Drug level healthy human plasma at 6 mg/kg, iv for every 12 hrs on day 1 as 120 mins infusions followed by maintenance dose of 4 mg/kg every 12 hrs on day 2 and single 4 mg/kg dose on day 3 as 100 mins infusions after 8 hrs of last dose; format: ADME, organism-based; conditions: read-out: Drug uptake
# [7] = Tmax in healthy human at 6 mg/kg, iv for every 12 hrs on day 1 as 120 mins infusions followed by maintenance dose of 4 mg/kg every 12 hrs on day 2 and single 4 mg/kg dose on day 3 as 100 mins infusions; format: ADME, organism-based; conditions: in vivo; in short: as §1
# [8] = Volume of distribution at steady state in healthy human at 6 mg/kg, iv for every 12 hrs on day 1 as 120 mins infusions followed by maintenance dose of 4 mg/kg every 12 hrs on day 2 and single 4 mg/kg dose on day 3 as 100 mins infusions; format: ADME, organism-based; conditions: in vivo, read-out: Vdss; in short: as §1
# [9] = Drug level in healthy human epithelial lining fluid at 6 mg/kg, iv for every 12 hrs on day 1 as 120 mins infusions followed by maintenance dose of 4 mg/kg every 12 hrs on day 2 and single 4 mg/kg dose on day 3 as 100 mins infusions after 4 hrs of last dose; format: ADME, organism-based; conditions: read-out: Drug uptake
# In short: (§3)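 Single bronchoscopy with BAL in healthy adults (5 per time point) after the third co-dose, following 6 h fasting. Supernatant (400 × g, 4°C, 10 min) mixed 1:1 with methanol. Both drugs measured by HPLC-MS/MS with saline surrogate-matrix calibrators. ELF volume estimated by urea dilution, with urea in BAL and simultaneous serum measured colorimetrically. Total drug reported.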
# [10] = Elimination half life in healthy human at 6 mg/kg, iv for every 12 hrs on day 1 as 120 mins infusions followed by maintenance dose of 4 mg/kg every 12 hrs on day 2 and single 4 mg/kg dose on day 3 as 100 mins infusions; format: ADME, organism-based; conditions: in vivo, read-out: beta t1/2 (converted)
# [11] = Drug level in healthy human epithelial lining fluid at 6 mg/kg, iv for every 12 hrs on day 1 as 120 mins infusions followed by maintenance dose of 4 mg/kg every 12 hrs on day 2 and single 4 mg/kg dose on day 3 as 100 mins infusions after 8 hrs of last dose; format: ADME, organism-based; conditions: read-out: Drug uptake; in short: as §3
# [12] = Drug level in healthy human epithelial lining fluid at 6 mg/kg, iv for every 12 hrs on day 1 as 120 mins infusions followed by maintenance dose of 4 mg/kg every 12 hrs on day 2 and single 4 mg/kg dose on day 3 as 100 mins infusions after 12 hrs of last dose; format: ADME, organism-based; conditions: read-out: Drug uptake; in short: as §3
# [13] = Drug level healthy human plasma at 6 mg/kg, iv for every 12 hrs on day 1 as 120 mins infusions followed by maintenance dose of 4 mg/kg every 12 hrs on day 2 and single 4 mg/kg dose on day 3 as 100 mins infusions after 12 hrs of last dose; format: ADME, organism-based; conditions: read-out: Drug uptake
# [14] = Cmax in healthy human at 6 mg/kg, iv for every 12 hrs on day 1 as 120 mins infusions followed by maintenance dose of 4 mg/kg every 12 hrs on day 2 and single 4 mg/kg dose on day 3 as 100 mins infusions; format: ADME, organism-based; parameters: dose 6 mg/kg, route intravenous; conditions: in vivo; in short: as §1
# [15] = Elimination half life in healthy human at 200 mg, iv on day 1 as 200 mins infusion followed by maintenance dose of 100 mg every 24 hrs on days 2 and 3 as 100 mins infusions; format: ADME, organism-based; conditions: in vivo, read-out: beta t1/2 (converted)
# [16] = Drug level healthy human alveolar macrophage at 200 mg, iv on day 1 as 200 mins infusion followed by maintenance dose of 100 mg every 24 hrs on days 2 and 3 as 100 mins infusions after 24 hrs of last dose; format: ADME, organism-based; conditions: alveolar macrophages, read-out: Drug uptake; in short: as §2
# [17] = Drug level healthy human plasma at 200 mg, iv on day 1 as 200 mins infusion followed by maintenance dose of 100 mg every 24 hrs on days 2 and 3 as 100 mins infusions after 24 hrs of last dose; format: ADME, organism-based; conditions: read-out: Drug uptake
# [18] = Volume of distribution at steady state in healthy human at 200 mg, iv on day 1 as 200 mins infusion followed by maintenance dose of 100 mg every 24 hrs on days 2 and 3 as 100 mins infusions; format: ADME, organism-based; conditions: in vivo, read-out: Vdss
# In short: (§4)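 Duplicate blood draws at 0 h, 100 min (end of infusion), and 2, 4, 8, 12, 24 h after the day-3 dose start. Plasma measured by HPLC-MS/MS (range 50.0–20,000 ng/ml). Noncompartmental analysis, per participant; AUC0-τ by linear-log trapezoidal rule, τ = 24 h.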
# [19] = Drug level healthy human alveolar macrophage at 200 mg, iv on day 1 as 200 mins infusion followed by maintenance dose of 100 mg every 24 hrs on days 2 and 3 as 100 mins infusions after 12 hrs of last dose; format: ADME, organism-based; conditions: alveolar macrophages, read-out: Drug uptake; in short: as §2
# [20] = Drug level healthy human epithelial lining fluid at 200 mg, iv on day 1 as 200 mins infusion followed by maintenance dose of 100 mg every 24 hrs on days 2 and 3 as 100 mins infusions after 12 hrs of last dose; format: ADME, organism-based; conditions: read-out: Drug uptake; in short: as §3
# [21] = system: Homo sapiens; test: Total body clearance in healthy human at 200 mg, iv on day 1 as 200 mins infusion followed by maintenance dose of 100 mg every 24 hrs on days 2 and 3 as 100 mins infusions; format: ADME, organism-based; conditions: in vivo; in short: as §4
# [22] = Tmax in healthy human at 200 mg, iv on day 1 as 200 mins infusion followed by maintenance dose of 100 mg every 24 hrs on days 2 and 3 as 100 mins infusions; format: ADME, organism-based; conditions: in vivo; in short: as §4
# [23] = Drug level healthy human epithelial lining fluid at 200 mg, iv on day 1 as 200 mins infusion followed by maintenance dose of 100 mg every 24 hrs on days 2 and 3 as 100 mins infusions after 24 hrs of last dose; format: ADME, organism-based; conditions: read-out: Drug uptake; in short: as §3
# [24] = Drug level healthy human plasma at 200 mg, iv on day 1 as 200 mins infusion followed by maintenance dose of 100 mg every 24 hrs on days 2 and 3 as 100 mins infusions after 12 hrs of last dose; format: ADME, organism-based; conditions: read-out: Drug uptake
# [25] = Drug level healthy human plasma at 200 mg, iv on day 1 as 200 mins infusion followed by maintenance dose of 100 mg every 24 hrs on days 2 and 3 as 100 mins infusions after 8 hrs of last dose; format: ADME, organism-based; conditions: read-out: Drug uptake
# [26] = Drug level healthy human epithelial lining fluid at 200 mg, iv on day 1 as 200 mins infusion followed by maintenance dose of 100 mg every 24 hrs on days 2 and 3 as 100 mins infusions after 4 hrs of last dose; format: ADME, organism-based; conditions: read-out: Drug uptake; in short: as §3
# [27] = Drug level healthy human epithelial lining fluid at 200 mg, iv on day 1 as 200 mins infusion followed by maintenance dose of 100 mg every 24 hrs on days 2 and 3 as 100 mins infusions after 8 hrs of last dose; format: ADME, organism-based; conditions: read-out: Drug uptake; in short: as §3
# [28] = Drug level healthy human alveolar macrophage at 200 mg, iv on day 1 as 200 mins infusion followed by maintenance dose of 100 mg every 24 hrs on days 2 and 3 as 100 mins infusions after 4 hrs of last dose; format: ADME, organism-based; conditions: alveolar macrophages, read-out: Drug uptake; in short: as §2
# [29] = Drug level healthy human plasma at 200 mg, iv on day 1 as 200 mins infusion followed by maintenance dose of 100 mg every 24 hrs on days 2 and 3 as 100 mins infusions after 4 hrs of last dose; format: ADME, organism-based; conditions: read-out: Drug uptake
# [30] = Drug level healthy human alveolar macrophage at 200 mg, iv on day 1 as 200 mins infusion followed by maintenance dose of 100 mg every 24 hrs on days 2 and 3 as 100 mins infusions after 8 hrs of last dose; format: ADME, organism-based; conditions: alveolar macrophages, read-out: Drug uptake; in short: as §2
# [31] = system: Homo sapiens; test: AUC (0 to t) in healthy human at 200 mg, iv on day 1 as 200 mins infusion followed by maintenance dose of 100 mg every 24 hrs on days 2 and 3 as 100 mins infusions; format: ADME, organism-based, Plasma; conditions: in vivo; in short: as §4
# [32] = Cmax in healthy human at 200 mg, iv on day 1 as 200 mins infusion followed by maintenance dose of 100 mg every 24 hrs on days 2 and 3 as 100 mins infusions; format: ADME, organism-based; parameters: dose 200 mg, route intravenous; conditions: in vivo; in short: as §4
smiles,measurement,setting,value
C[C@@H](c1ncncc1F)[C@](O)(Cn1cncn1)c1ccc(F)cc1F [VORICONAZOLE],AUC(0-t),[1],39500 ng·h/mL
same,concentration at 4 h,[2],5300 ng/mL
same,concentration at 4 h,[3],20600 ng/mL
same,concentration at 12 h,[4],14400 ng/mL
same,concentration at 8 h,[5],10300 ng/mL
same,concentration at 8 h,[6],1700 ng/mL
same,Tmax,[7],1.8 h
same,Vd,[8],110 L
same,concentration at 4 h,[9],48300 ng/mL
same,half-life,[10],6.9 h
same,concentration at 8 h,[11],10100 ng/mL
same,concentration at 12 h,[12],17200 ng/mL
same,concentration at 12 h,[13],2200 ng/mL
same,Cmax,[14],5300 ng/mL
"CCCCCOc1ccc(-c2ccc(-c3ccc(C(=O)N[C@H]4C[C@@H](O)[C@@H](O)NC(=O)[C@@H]5[C@@H](O)[C@@H](C)CN5C(=O)[C@H]([C@@H](C)O)NC(=O)[C@H]([C@H](O)[C@@H](O)c5ccc(O)cc5)NC(=O)[C@@H]5C[C@@H](O)CN5C(=O)[C@H]([C@@H](C)O)NC4=O)cc3)cc2)cc1 [ANIDULAFUNGIN] ({pTerphenylCO(4''-OnC5H11)}-[Orn(4R-OH,5R-OH)]T[Hyp][hTyr(3S-OH,4S-OH)]T[Pro(3S-OH,4S-Me)]; lactam 1-C)",half-life,[15],20.8 h
same,concentration at 24 h,[16],103000 ng/mL
same,concentration at 24 h,[17],3000 ng/mL
same,Vd,[18],30.8 L
same,concentration at 12 h,[19],42700 ng/mL
same,concentration at 12 h,[20],800 ng/mL
same,clearance,[21],17.1 mL/min
same,Tmax,[22],1.9 h
same,concentration at 24 h,[23],1100 ng/mL
same,concentration at 12 h,[24],4400 ng/mL
same,concentration at 8 h,[25],5100 ng/mL
same,concentration at 4 h,[26],900 ng/mL
same,concentration at 8 h,[27],800 ng/mL
same,concentration at 4 h,[28],44600 ng/mL
same,concentration at 4 h,[29],6000 ng/mL
same,concentration at 8 h,[30],37900 ng/mL
same,AUC,[31],101000 ng·h/mL
same,Cmax,[32],6600 ng/mL
